Results as given in ChEMBL document CHEMBL4477197, “Antitumor Activity of Spicatoside A by Modulation of Autophagy and Apoptosis in Human Colorectal Cancer Cells” (J Nat Prod, 2016).

How the values were obtained:
HCT-116 [1] = assay: Cell cycle arrest in human HCT116 cells assessed as accumulation at subG1 phase at 20 uM after 48 hrs by propidium iodide staining based flow cytometry; assay type: functional
HCT-116 [2] = assay: Induction of apoptosis in human HCT116 cells at 30 uM after 48 hrs by Annexin V-FITC/propidium iodide staining based flow cytometry; assay type: functional
How it was run: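 HCT116 cells were treated 48 h, then resuspended in binding buffer at 1 × 10^6 cells/mL. They were stained with annexin V-FITC and PI for 20 min at room temperature in the dark, diluted and analyzed immediately by flow cytometry for annexin V-positive cells. n = 3.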

Compound: C[C@H]1CC[C@@]2(OC1)O[C@H]1C[C@H]3[C@@H]4CC=C5C[C@@H](O)C[C@@H](O[C@@H]6O[C@H](C)[C@H](O)[C@H](O[C@@H]7OC[C@@H](O)[C@H](O)[C@H]7O)[C@H]6O[C@@H]6O[C@H](CO)[C@@H](O)[C@H](O)[C@H]6O)[C@]5(C)[C@H]4CC[C@]3(C)[C@H]1[C@@H]2C
- Activity (HCT-116 [1]): 12.56%
- Activity (HCT-116 [2]): 24.58%
